Experimental data taken from BindingDB's records for doi:10.1016/j.bmc.2011.04.027 (University of Mansoura, 2011).

Target: T1, Prostaglandin G/H synthase 1 (Ovis aries, UniProt P05979)
T1 sequence (P05979 whole entry): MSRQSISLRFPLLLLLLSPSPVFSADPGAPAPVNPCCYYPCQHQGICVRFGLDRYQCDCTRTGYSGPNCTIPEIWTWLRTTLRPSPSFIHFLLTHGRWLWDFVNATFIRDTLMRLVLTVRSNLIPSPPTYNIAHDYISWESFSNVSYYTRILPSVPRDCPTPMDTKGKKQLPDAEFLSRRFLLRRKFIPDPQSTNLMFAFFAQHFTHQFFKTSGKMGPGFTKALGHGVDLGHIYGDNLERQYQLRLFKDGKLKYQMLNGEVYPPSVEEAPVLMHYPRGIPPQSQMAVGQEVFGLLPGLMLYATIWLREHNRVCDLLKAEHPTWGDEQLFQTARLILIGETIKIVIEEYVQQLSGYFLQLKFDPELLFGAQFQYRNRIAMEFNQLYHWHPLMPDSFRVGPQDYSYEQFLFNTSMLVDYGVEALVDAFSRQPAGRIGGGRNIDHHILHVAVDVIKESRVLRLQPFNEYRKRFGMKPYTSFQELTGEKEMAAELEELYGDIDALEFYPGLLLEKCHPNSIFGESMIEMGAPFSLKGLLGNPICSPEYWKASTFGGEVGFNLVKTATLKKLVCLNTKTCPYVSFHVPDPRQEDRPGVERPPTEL
Test: Inhibition of ovine COX1 assessed as PGF2alpha production from PGH2 after 5 mins by enzyme immunoassay
How it was run: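 Ovine COX-1 in reaction buffer with 2 mM phenol and heme, preincubated with six test concentrations (1 mL final) for 5 min at 37 °C. Arachidonic acid was then added and the reaction stopped with 1 M HCl after 2 min. Prostanoids were reduced with stannous chloride and quantified by competitive acetylcholinesterase-tracer EIA (Ellman's reagent, 410 nm). IC50 came from concentration–inhibition curves, duplicate determinations.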

IC50, > 50 µM:
FC(F)(F)c1[nH]nc(-c2ccc(Cl)cc2)c1N=Nc1ccccc1Cl [3-(4-Chlorophenyl)-4-(2-(2-chlorophenyl)hydrazono)-5-trifuoromethyl)-4H-pyrazole], FC(F)(F)c1cc(N=Nc2c(-c3ccc(Cl)cc3)n[nH]c2C(F)(F)F)cc(C(F)(F)F)c1 [3-(4-Chlorophenyl)-4-(2-(3,5-bis(trifluoromethyl)phenyl)hydrazono)-5-trifuoromethyl)-4H-pyrazole], COc1ccc(N=Nc2c(-c3ccc(Cl)cc3)n[nH]c2C(F)(F)F)cc1 [3-(4-Chlorophenyl)-4-(2-(4-methoxyphenyl)hydrazono)-5-trifuoromethyl)-4H-pyrazole], O=[N+]([O-])c1ccc(/N=N/c2c(-c3ccc(Cl)cc3)n[nH]c2C(F)(F)F)cc1 [3-(4-Chlorophenyl)-4-(2-(4-nitrophenyl)hydrazono)-5-trifuoromethyl)-4H-pyrazole]
